# Results of several laboratories.
# JAK3 JH1: Tyrosine-protein kinase JAK3, JH1 (JAK3, Homo sapiens, UniProt P52333)
# JAK3: Tyrosine-protein kinase JAK3 (JAK3, Homo sapiens, UniProt P52333)
Structure (SMILES),target,assay,setting,measurement,result
CC1=C(C#N)[C@@H](c2ccc3[nH]nc(C)c3c2)C(C#N)=C(c2ccc(Cl)cc2)N1,JAK3 JH1,"cell-free assay, competition with immobilised ligand",1 µM,remaining binding,100%
O=C(Nc1cnn(-c2csc(C(=O)NC3COC3)c2)c1)Nc1c(F)cccc1Cl,JAK3,"enzyme activity, inhibitor",5 µM,remaining activity,98.7%
CC(C)(C)c1nc(-c2cccc(NS(=O)(=O)c3c(F)cccc3F)c2F)c(-c2ccnc(N)n2)s1,JAK3,"enzyme activity, inhibitor, radiometric",1 µM,remaining activity,115%
COc1cc2ncnc(Nc3ccc(Oc4ccccc4)cc3C)c2cc1OC,JAK3,"enzyme activity, inhibitor",1 µM,inhibition,-6%
N#CCCc1ccc2c(c1)-c1[nH]c3ccc([N+](=O)[O-])cc3c1CC(=O)N2,JAK3,cell-free assay,0.5 µM,remaining signal,101%
COc1cccc(CNC(=O)c2nc3scc(COCc4ccc(C(=O)O)cc4)c3c(=O)[nH]2)c1,JAK3 JH1,"cell-free assay, competition with immobilised ligand",1 µM,remaining binding,78.4%
CCN(CC)CCNC(=O)c1c(C)[nH]c(/C=C2\C(=O)Nc3ccc(F)cc32)c1C,JAK3,"enzyme activity, inhibitor",10 µM,inhibition,69%
C=CC(=O)Nc1cc(Nc2nccc(Nc3cc(Cl)c(F)cc3C(C)(C)O)n2)c(OC)cc1N1CC[C@@H](N(C)C)C1,JAK3,"enzyme activity, inhibitor",1 µM,inhibition,24%
COc1cc(/C=C/C(=O)CC(=O)/C=C/c2ccc(O)c(OC)c2)ccc1O,JAK3,"enzyme activity, inhibitor",1 µM,activity vs control,104%
COc1cc2nccc(Oc3ccc(NC(=O)c4c5n(n(-c6ccc(F)cc6)c4=O)CCCC5)cc3)c2cc1OC,JAK3,"enzyme activity, inhibitor",0.1 µM,inhibition,-18%
O=C(NC[C@@H]1[C@H]2CN(C(=O)OCc3cc(C(F)(F)F)cc(C(F)(F)F)c3)C[C@@H]12)c1ccc2[nH]nnc2c1,JAK3 JH1,"cell-free assay, competition with immobilised ligand",1 µM,remaining binding,69%
Cc1ccc(C(=O)NCc2ccsc2)cc1C#Cc1cn(C(C)C)c2ncnc(N)c12,JAK3,"enzyme activity, inhibitor",1 µM,activity vs control,74%
Cn1nc(C(=O)NCc2ccc(C(=O)O)cc2)cc1-c1ccc2[nH]ccc2c1,JAK3 JH1,"cell-free assay, competition with immobilised ligand",0.1 µM,remaining binding,65%
O=C1NC(=O)c2cc(Nc3ccc(F)cc3)c(Nc3ccc(F)cc3)cc21,JAK3,cell-free assay,0.5 µM,remaining signal,93.9%
O=C(O)[C@@H]1[C@@H](Cn2nnc3ccccc3c2=O)CC[C@H]1C(=O)c1ccc(OCCC2CCOCC2)cc1,JAK3 JH1,"cell-free assay, competition with immobilised ligand",1 µM,remaining binding,95%
CCN(CC)c1ccc(C2=NNC(=O)CC2C)cc1[N+](=O)[O-] (stereo not shown),JAK3,"enzyme activity, inhibitor",10 µM,remaining activity,134%
CN(c1nccc(-c2cnn3ncccc23)n1)C1CC1,JAK3 JH1,cell-free assay,1 µM,remaining signal,100%
Cc1cnc(NC2CCOCC2)nc1-n1cnc(C(=O)NC(CN)c2cc(F)cc(Cl)c2)c1 (stereo not shown),JAK3,"enzyme activity, inhibitor, radiometric",1 µM,remaining activity,118%
CC(C)(O)[C@H]1CC[C@H](Nc2ccc3ncc(-c4cccc(C(F)(F)F)c4)n3n2)CC1,JAK3,"enzyme activity, inhibitor",1 µM,remaining activity,84.8%
